Measured values taken from the EternaBench riboswitch data.

Tested on: MS2 coat protein
Test: apparent Kd, MS2 coat protein; higher = weaker binding; RNA-MaP array; FMN 200 µM where present
In short: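 The apparent Kd is the median of filtered binding-curve fits, one per cluster, to green signal normalised to red-channel RNA signal and control-cluster median Fmax. The clusters were on Illumina sequencing chips, and stalled E. coli RNA polymerase had transcribed the designs on them. Titration used SNAP-549-labelled MS2 coat protein from 0.7 or 1.5 nM, doubling to 3 µM, without and then with constant ligand, in 100 mM Tris-HCl pH 7.5, 80 mM KCl, 4 mM MgCl2, BSA, DTT, yeast tRNA and Tween-20.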

[1] = designed as: OFF switch for flavin mononucleotide, no ligand
[2] = ligand present: flavin mononucleotide, designed as: OFF switch for flavin mononucleotide
[3] = designed as: ON switch for flavin mononucleotide, no ligand
[4] = ligand present: flavin mononucleotide, designed as: ON switch for flavin mononucleotide

Row | Sequence | apparent Kd [1] [nM] | apparent Kd [2] [nM] | apparent Kd [3] [nM] | apparent Kd [4] [nM]
1 | CAUUUUGCCGAGGAUAUGGAGGAUGACACUCUACCAGAAGGUGGCACAUGAGGAUCACCCAUGUGGAGUUCGCG | 79.3 | 92.7 |  | 
2 | UAAAAACAUGAGGAUCACCCAUGUGAGGAUAUCGAAAAAAAAAAAUUAAAAAAGGAAGCGAGAAGGUACGGGAU | 53.1 | 49.6 |  | 
3 | AGUACGUCAGGAUAUCUGAUGUCUAACUUCGGUUAGACAUCAGAGAAGGGACAUGAGGAUCACCCAUGUACUAG | 38.7 | 42.6 |  | 
4 | CGUAGGUAGCUGGAGGAUAUUCGAGUGGUAACAUGAGGAUCACCCAUGUGGUGAGAGGAACAUGAGGAGAAGGCUAGCUGCCUGC |  |  | 1290 | 1530
5 | GAUCCACAUGAGGAUCACCCAUGUGAGGAUAUGAUACUAUGUACUUCGGUACAUAGUAUCAGAAGGCACAUUGA | 114 | 65.9 |  | 
6 | GGCGAACAGGCUAACAUGAGGAUCACCCAUGUGGACUCAUGGUAGGAUAUCGGGAAGGAGGAAACCGAGAAGGGCCGGUGAGCC |  |  | 61 | 34.1
7 | CGAGCCGGCACUGAGGAUAUUCAUAUUUAAACAUGAGGAUCACCCAUGUAGGCCAGAAGGCCUUGGGAGAAGGCAGGUCGGCUCC |  |  | 379 | 27.2
8 | CGCUCAAUUCUUUAGGUUAGAAUCAGAAGGCGUAACAUGAGGAUCACCCAUGUAUAGACGUGUAACGAGGAUAUGAAUUGAGCG | 5.64 | 5.46 |  | 
9 | GGUGCGUAUGUGAGGAUAUGCUGGUCCUUGGCUCAGCAGAAGGCACAUGAGGAUCACCCAUGUGGUGUCGUACC | 333 | 21.8 |  | 
10 | UUUAUACAUGAGGAUCACCCAUGUGAGGAUAUGCUUUAUUAUUAUUAUUAUUAUUAUUGCAGAAGGUACGUUAU | 35.7 | 36.1 |  | 
11 | AAGGUGUUAGGAUAUCGUAGUUUGUGGCAGACGGGAUUUUGCGAGAAGGAACAUGAGGAUCACCCAUGUCGGAU | 28.4 | 28.2 |  | 
12 | GGAUCAUAUGUUAGGAUAUGCUGGACCUUGGUUCAGCAGAAGGGACAUGAGGAUCACCCAUGUCAUGUCGAUCC | 21 | 22.3 |  | 
13 | CUAAUGUGAGGAUAUGGUGUUGAUCACAGGAAAAAGAUUCUCCAGAAGGCACAUGAGGAUCACCCAUGUAGUGA | 65.6 | 175 |  | 
14 | CCUGUGUGAGGAUAUGGUGUUGGAAAAAAGGAAUAGCUCCUCCAGAAGGCACAUGAGGAUCACCCAUGUCGUGG | 21.4 | 53.2 |  | 
15 | UAAUCUCAGAUAGGAUAUAUAGGAUAAUUUAAGACCGAACAUGAGGAUCACCCAUGUGAUUAUUCGUAGAAGGAUCAAUGACCC |  |  | 78.3 | 76.2
16 | GUCCUCUCUGAGGAUAUUAUCUGGUUCGAUUGAUAAGAAGGCAGUACAUGAGGAUCACCCAUGUGGGUCGUCUG | 31 | 83.7 |  | 
17 | CAGGUAGACUGAGGAUAUACACUAAACAGCUAGUCUAUCUAGCUGGUCACAUGAGGAUCACCCAUGUAGAAGGCAGUCUGCCUG | 17.8 | 35.9 |  | 
18 | GCCUUACCGGUCAGGAUAUACAUUUGUCACUCCUUGUAGAAGGGACAUGAGGAUCACCCAUGUACAUUACAUUC | 29 | 28.6 |  | 
19 | UUGUUGUGUGUAGGAUAUGCAUAUUAUUAUUAUGCAGAAGGACAUGAGGAUCACCCAUGUAUAUUAUUAUUAUAUAUUAUAUAU | 31.1 | 36.6 |  | 

Row | Sequence | apparent Kd [1] [nM] | apparent Kd [2] [nM] | apparent Kd [3] [nM] | apparent Kd [4] [nM]
20 | UGUCGGAGCAGAGGAUAUUACAUGAGGAUCACCCAUGUAUAAAAUGGAAGCUGGAAACAGCAAUGUAAGAAGGCUGCUCCGACA | 61.2 | 288 |  | 
21 | UUAAAUCAUGUAGGAUAUGCAUGGCGAAGCUACGCAGAAGGACAUGAGGAUCACCCAUGUUAAAGCUACCGAGUACGGUGGCAA | 121 | 193 |  | 
22 | AAUUUACAUGAGGAUCACCCAUGUCAGGAUAUGGUUUUAUUUUUUUCUUUUCUUGAUUCCAGAAGGGACAGCUA | 127 | 68.3 |  | 
23 | AAUCAGCGGAACUUGACAUCCCUACAUGAGGAUCACCCAUGUCAGGAUAUAUGCUCUCGAGCUGCAUAGAAGGGACAUAGUGGG | 50.6 | 71.3 |  | 
24 | AACUAAGAAUUAAUGGUGACUGACAGAAGGCAAUAGAAUGAGACCGACAUGAGGAUCACCCAUGUUGAGGAUAUGUCUUGCUAC | 6.59 | 7.2 |  | 
25 | CAGUACUGAGGAUAUACAUGAGGAUCACCCAUGUGCUUUAGCUAGGAUACUAGCACUAGUAGAAGGCAGUACUG | 13.9 | 23.6 |  | 
26 | ACAUACAUUCGAGGAUAUCGGUGAUAAAUUUUACGAGAAGGCGAUUUACGGCAUAAUGCUGUAGACAUGAGGAUCACCCAUGUA |  |  | 71.5 | 39.2
27 | AUGUUACAUGAGGAUCACCCAUGUGAGGAUAUGUGUACCCGUAAAAAAGUGUCGGGCCAUAGAAGGCAUUUGGA | 48.4 | 49.9 |  | 
28 | AUUAUAUAGAUAGGAUAUUGAUUAUUAUUUUAACAUGAGGAUCACCCAUGUAGCCUUAUGUAUAACAAGAAGGAUCAUUUAUUA | 161 | 181 |  | 
29 | AAUUGACACGUAGGAUAUCGCUCUAUUUUAACACGAGAAGGACGUACAUGAGGAUCACCCAUGUUUAAUGGUGUAGAUAAGUUG | 105 | 228 |  | 
30 | AAACCACAUGAGGAUCACCCAUGUCAAGAGAGACUAGGAUAUCUGAAUUAAUUAAAUUAAGGAGAAGGAGUGAAAA |  |  | 121 | 64.8
31 | CGGUGACGUGUAGGAUAUGGCGAUGGGUUUUGGCCAGAAGGACAUGAGGAUCACCCAUGUGGUAGAGGGUUGGCGGCUGCCCGU | 47.4 | 181 |  | 
32 | GUGGUGAAUUAAGGAUAUCGAGUCUAGAUGUUAAACAUGAGGAUCACCCAUGUGGGUUGCGGUGUCGAGAAGGUAAUUUACGGG |  |  | 64.3 | 33.9
33 | GAGAAGUCAGGAUAUGCAUGGCGGGACUUGCGUCGUGGCGUGCAGAAGGGACAUGAGGAUCACCCAUGUGGAGA | 125 | 291 |  | 
34 | UUACAUACAAAGGUACAUGAGGAUCACCCAUGUUUGUUGGGAAGAAGGGUAACAAUACUACACAUACAGGAUAUUUCACAAACA |  |  | 49 | 35.4
35 | AUGGACAGCAUAGACACAUAGUAACGAGAAGGUACACAUGAGGAUCACCCAUGUACAGUCAGAAGUAAGGAUAUUGAAUGGUAG |  |  | 36.4 | 27.4
36 | UCGAGCAGGGAAUGGACGCUGAAGUAGGAUAUCCGCGUGGCCGUCCACAUGAGGAUCACCCAUGUGGAGAAGGGCUACAGCGAA | 5.5 | 5.63 |  | 
37 | GCAGCUCCUGACAUGAGGAUCACCCAUGUUUAAUUAUUAAAUCAGGAUAUCCUUUCGAAACGAAAGGAGAAGGGAUAAGCUGCU |  |  | 4.81 | 4.94
38 | AAGACGUGGGAAGGAUAUCUGGAAUAUCGGUCGAGAGAAGGUCCCUCGACAUGAGGAUCACCCAUGUAACGCGGUCUACCGUGU |  |  | 596 | 494

Row | Sequence | apparent Kd [1] [nM] | apparent Kd [2] [nM] | apparent Kd [3] [nM] | apparent Kd [4] [nM]
39 | AACCCUGCCUAGGAUAUACAAAAGUCACAGCUGGUAGAAGGAGGCACAUGAGGAUCACCCAUGUCACCUCGCUU | 13.4 | 13.7 |  | 
40 | CGAAGCCAAGGAUAUACAUGAGGAUCACCCAUGUGUUCCAGGCAAGCACAGCAGCGACGUAGAAGGUGGCUUCA | 17.6 | 41.7 |  | 
41 | CUCACGUUAGUAGGAUAUCCGACAUGAGGAUCACCCAUGUCACUACGCCUCAAGGGAAGGCGUAAGGAGAAGGGCUGAUAAAUA |  |  | 254 | 156
42 | GGAAAGCGAGGAUAUACAUGAGGAUCACCCAUGUAAAAGAAAAGAAAAGAAAGAAAAUGUAGAAGGCGCAAAAA | 47.8 | 48.4 |  | 
43 | CCCAAGUCAGGAUAUGGAACACAGAGACAUCUCUGUGCCCACCAGAAGGGACAUGAGGAUCACCCAUGUGAUGA | 64.4 | 296 |  | 
44 | GGGUGGCGUAGAGGAUAUGUGUUACAUGAGGAUCACCCAUGUGCAUAUGAUGUUCGUGUGUAUGCAUAGAAGGCUACGUCGCUA |  |  | 222 | 125
45 | CAGUACUGAGGAUAUACAUGAGGAUCACCCAUGUGUUCCAGCUAGGAAACUAGCACUUGUAGAAGGCAGUACUG | 24.6 | 267 |  | 
46 | GUAGCAUACCGAGGAUAUUCAUAUUACAUGAGGAUCACCCAUGUUAUAGGUCGAUUACGACCUUGGGAGAAGGCGGAAUGCUAC |  |  | 30.9 | 13.2
47 | UUAUGAGAGCAGGAUAUCUUAUUUUUUUUUUGUGGAGAAGGGCUGACAUGAGGAUCACCCAUGUGGUCCUAGAU | 27.9 | 32.9 |  | 
48 | UGCUUCAUGUAAGGAUAUGCAGCCGUUUCGGCUGCAGAAGGUACUAUAAUACAUGAGGAUCACCCAUGUCUCUCGCAUUGCGAG |  |  | 240 | 95.6
49 | UGAAUCAUGCCAUGCGCUGACAUGAGGAUCACCCAUGUGUACAAGGAUAUGUUGGUCGACGAUCGGCAGAAGGUGUAAUGGGAU | 319 | 764 |  | 
50 | AGCUAGGUAGGAUAUGCGUAAAUGUCGAAAGACGUAUUGGGACAUGAGGAUCACCCAUGUAGAAGGAUCUAGCA | 39.3 | 55.7 |  | 
51 | CCGAAUGUCACAGGAUAUGGUCCGGGCUCGCGACCAGAAGGGUGAUCUCACAUGAGGAUCACCCAUGUGUAGGCGUUAGGCUAU |  |  | 34.1 | 260
52 | GAUCCGUCCUAGAAGGCCAUUCAACAUGAGGAUCACCCAUGUGCGAACUGGAGGAUAUAGGUGGGAUAGGCCUAGGGCCCGGUC |  |  | 9.38 | 6.12
53 | CUCGAGCCAAGGCUCGCGAGUACACAGGAUAUGGAAAGUCACAUGAGGAUCACCCAUGUCCAAAACCAGAAGGGUGAGACUAAG |  |  | 425 | 85.7
54 | UCCUUGUAAGGAUAUCGACGGCUACUCAAUUAAGCCGAUGCUGAGAAGGUACAUGAGGAUCACCCAUGUCUGGU | 52.1 | 275 |  | 
55 | ACAUGAGAUCGAGGAUAUUUUGUACCUACAUGUGACAUGAGGAUCACCCAUGUGGUAAGUAUGAGAAAGAAGGCGAAGAUAUGU |  |  | 41.4 | 22.1
56 | UUAAAUCAUGUAGGAUAUGCAUGGCGAAGCUACGCAGAAGGACAUGAGGAUCACCCAUGUGCUAGCGACAGAGUACUGUUGCAA | 62.7 | 363 |  | 
